Experimental data reported in ChEMBL document CHEMBL1135657, “Novel dual inhibitors of AChE and MAO derived from hydroxy aminoindan and phenethylamine as potential treatment for Alzheimer's disease” (J Med Chem, 2002).

Key:
Acetylcholinesterase [1] = target: T1, Acetylcholinesterase (Homo sapiens, UniProt P22303); test: In vitro inhibitory concentration against purified Acetylcholinesterase of human erythrocytes
Acetylcholinesterase [2] = target: T1, Acetylcholinesterase; test: In vitro inhibitory concentration against purified Acetylcholinesterase of human erythrocytes; value ranges from 224-1012
Butyrylcholinesterase [3] = target: T2, Butyrylcholinesterase (Equus caballus, UniProt Q9N1N9); test: In vitro inhibitory concentration against Butyrylcholinesterase of horse serum; value ranges from 0.25-0.40
Method in brief: (§1)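 Ellman assay followed, with 200 µM butyrylthiocholine as substrate. Runs were in triplicate with four-point dose-response curves. IC50 and fiducial limits came from log concentration versus % inhibition.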

Acetylcholinesterase [4] = target: T1, Acetylcholinesterase; test: In vitro inhibitory concentration against purified Acetylcholinesterase of human erythrocytes; value ranges from 11.9-128
Butyrylcholinesterase [5] = target: T2, Butyrylcholinesterase; test: In vitro inhibitory concentration against Butyrylcholinesterase of horse serum; value ranges from 0.8-3.2
[6] = target: T3, Amine oxidase [flavin-containing] B (Rattus norvegicus, UniProt P19643); test: In vitro inhibitory concentration against Monoamine oxidase B of rat brain homogenates; assay type: tissue-based
T3 sequence (P19643 whole entry): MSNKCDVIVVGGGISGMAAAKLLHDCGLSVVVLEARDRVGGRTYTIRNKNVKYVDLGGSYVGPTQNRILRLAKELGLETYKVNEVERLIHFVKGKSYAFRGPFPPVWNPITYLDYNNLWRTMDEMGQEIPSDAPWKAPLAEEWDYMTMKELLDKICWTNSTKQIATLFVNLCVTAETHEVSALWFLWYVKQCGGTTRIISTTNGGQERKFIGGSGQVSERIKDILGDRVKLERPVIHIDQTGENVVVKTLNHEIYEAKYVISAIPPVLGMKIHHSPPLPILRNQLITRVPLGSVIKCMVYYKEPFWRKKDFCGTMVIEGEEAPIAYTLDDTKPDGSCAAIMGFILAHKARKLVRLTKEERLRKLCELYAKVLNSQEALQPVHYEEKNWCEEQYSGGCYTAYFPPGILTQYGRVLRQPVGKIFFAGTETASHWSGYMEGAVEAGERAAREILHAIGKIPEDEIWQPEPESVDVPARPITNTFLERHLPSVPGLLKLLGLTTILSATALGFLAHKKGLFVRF

[7] = target: T4, Amine oxidase [flavin-containing] A (Rattus norvegicus, UniProt P21396); test: In vitro inhibitory concentration against Monoamine oxidase A of rat brain homogenates; value ranges from 190-310; assay type: tissue-based
T4 sequence (P21396 whole entry): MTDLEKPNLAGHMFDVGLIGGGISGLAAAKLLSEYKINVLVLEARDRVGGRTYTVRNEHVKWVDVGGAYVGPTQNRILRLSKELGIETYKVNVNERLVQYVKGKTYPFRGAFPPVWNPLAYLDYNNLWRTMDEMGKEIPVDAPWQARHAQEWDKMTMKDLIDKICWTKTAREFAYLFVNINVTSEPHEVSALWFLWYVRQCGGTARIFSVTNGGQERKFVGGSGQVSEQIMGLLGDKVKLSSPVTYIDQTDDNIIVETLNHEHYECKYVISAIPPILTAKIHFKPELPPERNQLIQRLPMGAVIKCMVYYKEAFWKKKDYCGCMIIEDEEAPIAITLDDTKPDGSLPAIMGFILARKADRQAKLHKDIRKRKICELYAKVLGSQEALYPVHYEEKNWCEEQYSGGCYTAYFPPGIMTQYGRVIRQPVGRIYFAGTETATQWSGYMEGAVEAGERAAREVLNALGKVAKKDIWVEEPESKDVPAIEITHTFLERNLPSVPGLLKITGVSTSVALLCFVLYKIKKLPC

Butyrylcholinesterase [8] = target: T2, Butyrylcholinesterase; test: In vitro inhibitory concentration against Butyrylcholinesterase of horse serum; value ranges from 0.85-1.96; method in brief: as §1
Acetylcholinesterase [9] = target: T1, Acetylcholinesterase; test: In vitro inhibitory concentration against purified Acetylcholinesterase of human erythrocytes; value ranges from […]-[…]
Butyrylcholinesterase [10] = target: T2, Butyrylcholinesterase; test: In vitro inhibitory concentration against Butyrylcholinesterase of horse serum; value ranges from 0.016-0.021; method in brief: as §1
[11] = target: T3, Amine oxidase [flavin-containing] B; test: In vitro inhibitory concentration against Monoamine oxidase B of rat brain homogenates; value ranges from 90-260
[12] = target: T4, Amine oxidase [flavin-containing] A; test: In vitro inhibitory concentration against Monoamine oxidase A of rat brain homogenates; value ranges from 0.72-0.97; assay type: tissue-based
Acetylcholinesterase [13] = target: T1, Acetylcholinesterase
[14] = target: T4, Amine oxidase [flavin-containing] A; test: In vitro inhibitory concentration against Monoamine oxidase A of rat brain homogenates; value ranges from 290-920; assay type: tissue-based
[15] = target: T3, Amine oxidase [flavin-containing] B; test: In vitro inhibitory concentration against Monoamine oxidase B of rat brain homogenates; value ranges from 590-900
[16] = target: T4, Amine oxidase [flavin-containing] A; test: In vitro inhibitory concentration against Monoamine oxidase A of rat brain homogenates; value ranges from 260-420; assay type: tissue-based
Acetylcholinesterase [17] = target: T1, Acetylcholinesterase; test: In vitro inhibitory concentration against purified Acetylcholinesterase of human erythrocytes; value ranges from 28.1-58.3
Acetylcholinesterase [18] = target: T1, Acetylcholinesterase; remark: listed apart in the source
Butyrylcholinesterase [19] = target: T2, Butyrylcholinesterase; test: In vitro inhibitory concentration against Butyrylcholinesterase of horse serum; value ranges from 4.9-11.2; method in brief: as §1
Acetylcholinesterase [20] = target: T1, Acetylcholinesterase; test: In vitro inhibitory concentration against purified Acetylcholinesterase of human erythrocytes; value ranges from 1.28-3.30
Butyrylcholinesterase [21] = target: T2, Butyrylcholinesterase; test: In vitro inhibitory concentration against Butyrylcholinesterase of horse serum; value ranges from 0.99-1.91; method in brief: as §1
Acetylcholinesterase [22] = target: T1, Acetylcholinesterase; test: In vitro inhibitory concentration against purified Acetylcholinesterase of human erythrocytes; value ranges from 0.008-0.012
Butyrylcholinesterase [23] = target: T2, Butyrylcholinesterase; test: In vitro inhibitory concentration against Butyrylcholinesterase of horse serum; value ranges from 0.009-0.024; method in brief: as §1
[24] = target: T4, Amine oxidase [flavin-containing] A; test: In vitro inhibitory concentration against Monoamine oxidase A of rat brain homogenates; value ranges from 7.6-12.5; assay type: tissue-based
Acetylcholinesterase [25] = target: T1, Acetylcholinesterase; test: In vitro inhibitory concentration against purified Acetylcholinesterase of human erythrocytes; value ranges from 5.5-45.9
[26] = target: T3, Amine oxidase [flavin-containing] B; test: In vitro inhibitory concentration against Monoamine oxidase B of rat brain homogenates; value ranges from 6-350
[27] = target: T4, Amine oxidase [flavin-containing] A; test: In vitro inhibitory concentration against Monoamine oxidase A of rat brain homogenates; value ranges from 29-44; assay type: tissue-based
Acetylcholinesterase [28] = target: T1, Acetylcholinesterase; test: In vitro inhibitory concentration against purified Acetylcholinesterase of human erythrocytes; value ranges from 0.49-0.58
Acetylcholinesterase [29] = target: T1, Acetylcholinesterase; test: In vitro inhibitory concentration against purified Acetylcholinesterase of human erythrocytes; value ranges from 1.7-6.4
Butyrylcholinesterase [30] = target: T2, Butyrylcholinesterase; test: In vitro inhibitory concentration against Butyrylcholinesterase of horse serum; value ranges from 2.1-4.1; method in brief: as §1
[31] = Bimolecular rate constant for carbamoylation of ACHE; assay type: ADME
Method in brief: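 Human erythrocyte AChE preincubated with inhibitor at 37 °C in 0.1 M phosphate buffer, pH 7.4, under Ellman conditions with 200 µM […]. Pseudo-first-order rate constants (k_obs) for progressive inhibition were obtained at 4-5 inhibitor concentrations. The apparent bimolecular carbamylation constant k_i was calculated from these.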

T2 sequence (Q9N1N9 whole entry): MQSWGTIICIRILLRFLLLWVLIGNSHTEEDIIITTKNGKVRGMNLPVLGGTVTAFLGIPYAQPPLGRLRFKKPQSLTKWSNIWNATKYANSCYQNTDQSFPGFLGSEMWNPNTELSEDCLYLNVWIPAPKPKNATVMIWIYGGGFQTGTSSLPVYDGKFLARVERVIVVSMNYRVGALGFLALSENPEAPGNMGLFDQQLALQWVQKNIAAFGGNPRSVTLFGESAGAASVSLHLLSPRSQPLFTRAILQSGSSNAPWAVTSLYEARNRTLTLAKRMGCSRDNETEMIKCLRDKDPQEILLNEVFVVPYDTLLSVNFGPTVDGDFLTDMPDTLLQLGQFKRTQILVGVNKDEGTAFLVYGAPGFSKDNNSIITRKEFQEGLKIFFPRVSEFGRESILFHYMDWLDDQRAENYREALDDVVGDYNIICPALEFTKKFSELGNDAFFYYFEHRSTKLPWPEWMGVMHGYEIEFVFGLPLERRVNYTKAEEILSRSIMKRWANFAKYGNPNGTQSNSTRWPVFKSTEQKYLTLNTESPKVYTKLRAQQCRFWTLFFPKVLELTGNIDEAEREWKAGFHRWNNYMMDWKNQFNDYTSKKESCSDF
T1 sequence (P22303 whole entry): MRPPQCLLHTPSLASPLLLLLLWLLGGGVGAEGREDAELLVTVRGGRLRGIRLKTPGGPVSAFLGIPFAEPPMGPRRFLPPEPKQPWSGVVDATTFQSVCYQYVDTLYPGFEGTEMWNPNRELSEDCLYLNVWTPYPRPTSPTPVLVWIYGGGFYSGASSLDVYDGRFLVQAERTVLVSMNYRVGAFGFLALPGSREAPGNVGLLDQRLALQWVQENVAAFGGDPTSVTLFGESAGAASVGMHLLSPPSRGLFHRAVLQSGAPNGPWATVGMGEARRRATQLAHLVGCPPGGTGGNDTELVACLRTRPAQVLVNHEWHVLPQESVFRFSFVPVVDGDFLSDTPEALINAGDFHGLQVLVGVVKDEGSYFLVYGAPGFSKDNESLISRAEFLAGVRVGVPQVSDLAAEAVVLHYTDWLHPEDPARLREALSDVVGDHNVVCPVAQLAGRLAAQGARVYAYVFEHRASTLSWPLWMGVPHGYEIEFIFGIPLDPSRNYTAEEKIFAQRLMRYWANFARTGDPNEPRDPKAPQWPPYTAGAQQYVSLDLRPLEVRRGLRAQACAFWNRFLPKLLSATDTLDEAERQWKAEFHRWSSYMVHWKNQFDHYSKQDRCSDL

SMILES: C#CCN(C)C1CCc2cccc(OC(=O)N(C)CCC)c21 (stereo not drawn)
- IC50 (Acetylcholinesterase [1]): > 1000 µM

SMILES: C#CCNC1CCc2cccc(OC(=O)N(C)CC)c21 (stereo not drawn)
- IC50 (Acetylcholinesterase [2]): 525 µM
- IC50 (Butyrylcholinesterase [3]): 0.31 µM

SMILES: C#CCNC1CCc2ccc(OC(=O)N(C)CC)cc21 (stereo not drawn)
- IC50 (Acetylcholinesterase [4]): 47 µM
- IC50 (Butyrylcholinesterase [5]): 1.5 µM
- IC50 [6]: > 1000 µM
- IC50 [7]: 250 µM

SMILES: CNC1CCc2ccc(OC(=O)N(C)C)cc21 (stereo not drawn)
- IC50 (Butyrylcholinesterase [8]): 0.95 µM
- IC50 (Acetylcholinesterase [9]): 1.07 µM

SMILES: C#CCNC1CCc2c(OC(=O)N(C)CC)cccc21 (stereo not drawn)
- IC50 (Butyrylcholinesterase [10]): 0.019 µM
- IC50 [11]: 150 µM
- IC50 [12]: 0.83 µM
- IC50 (Acetylcholinesterase [13]): 2.15 µM

SMILES: CCNC1CCc2ccc(OC(=O)N(C)C)cc21 (stereo not drawn)
- IC50 [14]: 500 µM
- IC50 (Acetylcholinesterase [9]): 24.5 µM

SMILES: C#CCN(C)C1CCc2cccc(OC(=O)N(C)C)c21 (stereo not drawn)
- IC50 [15]: 730 µM
- IC50 [16]: 330 µM

SMILES: CCN(C)C(=O)Oc1ccc2c(c1)C(NC)CC2 (stereo not drawn)
- IC50 (Acetylcholinesterase [17]): 38.6 µM

SMILES: C#CCN(C)C1CCc2ccc(OC(=O)N(C)CCC)cc21 (stereo not drawn)
- IC50 (Acetylcholinesterase [1]): > 1000 µM

SMILES: C#CCNC1CCc2ccc(OC(=O)N(C)c3ccc(OC)cc3)cc21 (stereo not drawn)
- IC50 (Acetylcholinesterase [18]): 0.86 µM
- IC50 (Butyrylcholinesterase [19]): 6.4 µM

SMILES: C#CCNC1CCc2ccc(OC(=O)NCC)cc21 (stereo not drawn)
- IC50 (Acetylcholinesterase [9]): 13.7 µM

SMILES: C#CCNC1CCc2ccc(OC(=O)N(C)Cc3ccccc3)cc21 (stereo not drawn)
- IC50 (Acetylcholinesterase [20]): 1.78 µM
- IC50 (Butyrylcholinesterase [21]): 1.26 µM

SMILES: C#CCN(C)C1CCc2ccc(OC(=O)N(C)CC)cc21 (stereo not drawn)
- IC50 (Acetylcholinesterase [1]): > 1300 µM

SMILES: C#CCNC1CCc2ccc(OC(=O)N(CC)C3CCCCC3)cc21 (stereo not drawn)
- IC50 (Acetylcholinesterase [9]): 17.9 µM

SMILES: CN(C)C(=O)Oc1cccc2c1CCC2N (stereo not drawn)
- IC50 (Acetylcholinesterase [22]): 0.009 µM
- IC50 (Butyrylcholinesterase [23]): 0.014 µM
- IC50 [6]: > 1000 µM
- IC50 [24]: 9.8 µM

SMILES: C#CCN(C)C1CCc2ccc(OC(=O)N(C)C)cc21 (stereo not drawn)
- IC50 (Acetylcholinesterase [25]): 12.9 µM
- IC50 [26]: 47 µM
- IC50 [27]: 36 µM

SMILES: CCCCCCN(C)C(=O)Oc1ccc2c(c1)C(N)CC2 (stereo not drawn)
- IC50 (Acetylcholinesterase [28]): 0.53 µM

SMILES: C#CCNC1CCc2cccc(OC(=O)N(C)C)c21 (stereo not drawn)
- IC50 (Acetylcholinesterase [29]): 2.5 µM
- IC50 (Butyrylcholinesterase [30]): 2.8 µM

SMILES: CNC1CCc2cccc(OC(=O)N(C)C)c21 (stereo not drawn)
- IC50 (Acetylcholinesterase [9]): 0.51 µM

SMILES: CCN(C)C(=O)Oc1cccc([C@H](C)N(C)C)c1 [RIVASTIGMINE]
- Bimolecular carbamoylation rate constant (ki) [31]: 23.87 M⁻¹ s⁻¹
